The EternaBench riboswitch data

Tested on: MS2 coat protein
Assay: apparent Kd, MS2 coat protein; higher = weaker binding; RNA-MaP array; FMN 200 µM where present
Summary of the method: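 Apparent Kd: the median of filtered binding-curve fits from single clusters. Designs were transcribed on Illumina sequencing-chip clusters by stalled E. coli RNA polymerase and titrated with SNAP-549-labelled MS2 coat protein from 0.7 or 1.5 nM, doubling to 3 µM, in 100 mM Tris-HCl pH 7.5, 80 mM KCl, 4 mM MgCl2, BSA, DTT, yeast tRNA and Tween-20. Each series ran without and then with constant ligand, and green signal was normalised to red-channel RNA signal and control-cluster median Fmax.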

[1] = designed as: ON switch for flavin mononucleotide, no ligand
[2] = ligand present: flavin mononucleotide, designed as: ON switch for flavin mononucleotide
[3] = designed as: OFF switch for flavin mononucleotide, no ligand
[4] = ligand present: flavin mononucleotide, designed as: OFF switch for flavin mononucleotide

| Sequence | apparent Kd [1] [nM] | apparent Kd [2] [nM] | apparent Kd [3] [nM] | apparent Kd [4] [nM] |
| --- | --- | --- | --- | --- |
| AACAAUCUAUCUGAGGAUAUCAUGAAAUAAACAUGAGGAUCACCCAUGUGCAGGAAAUCUGCAUAUGAGAAGGCAGAUAGAUUGA | 1340 | 56.1 | – | – |
| GUCGGAAACGACAAAAGUAGCAUAGGAGAAGGCAUGUCAUAAGACAUGAGGAUCACCCAUGUUCGUGAGGAUAUCCUAUGCUAC | 37.3 | 13.2 | – | – |
| UUCGUGCAGUUUUGCUGUACGCGUACAUGAGGAUCACCCAUGUAGGAUAUGGUAGGCUUUGCUUACUAGAAGGAUAGUGUGAUC | – | – | 163 | 33.8 |
| UAAUUGUGAGGAUAUUCGAAUAACACGGAGACGUGUUGUUCGGAGAAGGCACAUGAGGAUCACCCAUGUUCCUU | – | – | 17.5 | 102 |
| UGAAAUCAUGUAGGAUAUGCAUGGCGAAGCUACGCAGAAGGACAUGAGGAUCACCCAUGUUCUAGCUACCGAGAACGGUGGCAA | – | – | 20.9 | 109 |
| GAGCUGCAGACAGGAUAUGAGGCCGCCAUGGUCUCAGAAGGGUCAUGUUCUACAUGAGGAUCACCCAUGUCGGACAGCUCGAAG | 134 | 11 | – | – |
| UGAUAGGACAGAGGAUAUGCGUAUAGUUAUCUCUACAUGAGGAUCACCCAUGUAGAAGGCUGUCCUAUCUAAGUCGGAAACGAC | – | – | 5.35 | 5.22 |
| AAAAAACAUGAGGAUCACCCAUGUAAUAAAACGUCAGGAUAUUGAUUUUAUUAUUUAUUGCAAGAAGGGACAAAAA | 56.5 | 24 | – | – |
| GCAGCAUAGUUUACUAGCUGUUACAUGAGGAUCACCCAUGUUCAGGAUAUGGUCUGGAUUACAGGCCAGAAGGGAACAAGCUGC | – | – | 14.8 | 12 |
| CAUGCCUGCACAGGAUAUCAUACAUGAGGAUCACCCAUGUCUAACAACACAUGAGAAGGGUGCAUGCCUGGGCGAAGUUUUGUG | 24.3 | 6.22 | – | – |
| UAAAAGACUAGCAAAUAGACCUUCACAUGAGGAUCACCCAUGUAGGAUAUGAGCAGAAAAUCUGCUCAGAAGGACAUGCUAGUC | – | – | 3.38 | 3.6 |
| AGCUAGUACCGAGGAUAUACAUACAUGAGGAUCACCCAUGUAUACAUGAAUUAAUGAGACUACAUGUAGAAGGCGGUACUAGCA | 69.1 | 16 | – | – |
| CGAUGGUAUAUAGGAUAUCAUGUGCAAACAUGAGGAUCACCCAUGUAGGAACGUCAGUUCAAUAAUGAGAAGGAUAUACCAUCG | 35.1 | 10.9 | – | – |
| UGGUACUAGGGAGGAUAUGGGAAGAUACAUGAGGAUCACCCAUGUCUAAGAAUGCCGAGAGGCAACUAGAAGGCCCUAGUACCU | 98.3 | 496 | – | – |
| ACUUUAUUUGAGAAGGUGAAGUGGAAACAUGAGGAUCACCCAUGUAUUAGGAAGCCUAAUUUUAUCAAGGAUAUCAAAUAAAGA | 7.93 | 8.04 | – | – |
| GGAACCGCUCAGAAGGACAUGAGGAUCACCCAUGUAGGAUAUGACUCGGUCUUUACGUGGCGCCCUGCAUCAUCGUUAUCUGCU | 165 | 23.1 | – | – |
| AUGAGUGUAAUGAUAGAGCCACUGCAGGAUAUCACAUGAGGAUCACCCAUGUGUCAGCCUCGGAGUGAGAAGGGCGGUUUCUUA | – | – | 5.65 | 9.7 |
| CUCAUGUAAGGAUAUGACUACAUAAAAAAAAAAAAAUGUAGUCAGAAGGUACAUGAGGAUCACCCAUGUACAAA | – | – | 53.7 | 35 |
| GCCUUACCGGUCAGGAUAUACACCCGUCACUCCUUGUAGAAGGGACAUGAGGAUCACCCAUGUACAUUACAUUC | – | – | 27.2 | 26.8 |
| UGUGUGAGACAGGAUAUGCCGGUUGUGUUACUGGUAGAAGGGUCUACAUGAGGAUCACCCAUGUGGCCGGCCGG | – | – | 152 | 154 |
| GGUACUCAAAGAGUACUUGGUCGAACAUGAGGAUCACCCAUGUAGGAUAUGCUAAGCAAGAAGUAGCAGAAGGACAUGUGCAGC | – | – | 14.8 | 56.5 |
| ACAUGAGGAUCACCCAUGUUAAAUUAGGAUAUUUGACUGCACAUGAGGUUCACCCAUGUUCUACCGAAGAAGGGAUAAAUAAUU | 49 | 50 | – | – |
| UCGUAUACACAAGGAUAUCAAUGAUUUGUGGAUCCUACAUGAGGAUCACCCAUGUUUUUAUAUUGUGAGAAGGUGUAGUGUCUU | 507 | 684 | – | – |
| GCAUAUCAGGGAGGAUAUGACAUGAGGAUCACCCAUGUAAUUAUGGCUCUGUCAGAAGGCCCAUCGUCACUAUAGCGACGAGAA | – | – | 587 | 16.9 |
| GUAGUUAGUAAAGGAUAUUAGUGUGUGUAAUAUUGAGAAGGUUACAUGAGGAUCACCCAUGUGAUCAAUCACUGUUAAGGUUGC | – | – | 6.6 | 6.42 |
| ACAUGAUCAGGAUAUACAUGAGGAUCACCCAUGUAUUUCAAAAAGGGACUUUCUUAAUGUAGAAGGGAUCUUGU | – | – | 14.7 | 33.8 |
| AACCAACAUGAGGAUCACCCAUGUCAACCCAAGCGAGGAUAUCGGAGAAUAACAAUGGGACGAGAAGGCGCGACCU | 72.9 | 47.8 | – | – |
| ACGUUAAUUCGAGGAUAUCGGUGAUAUAAUUUACGAGAAGGCGAUAAUUGUGAUAAACUUAUAGACAUGAGGAUCACCCAUGUA | 42.6 | 39.2 | – | – |

| Sequence | apparent Kd [1] [nM] | apparent Kd [2] [nM] | apparent Kd [3] [nM] | apparent Kd [4] [nM] |
| --- | --- | --- | --- | --- |
| GCAAGAAUAGGAUAUACACCGUGUCAGCUUCUAUACAUCGCACAUGAGGAUCACCCAUGUAGAAGGGUUCUCUG | – | – | 236 | 217 |
| CGAUUGUAUAGAGGAUAUGUUAUACAUGAGGAUCACCCAUGUGAGGUGGAAAUAUUUAAUUACAUACAGAAGGCUAUACAAUCG | – | – | 231 | 237 |
| CAGCGAUAGCUGAAUGGUACAUCCGAGGAUAUUCAUAAACAACAUGAGGAUCACCCAUGUAAUUGGGAGAAGGCGGAUGUACCU | 23.1 | 5.97 | – | – |
| AUAGGCCUAGGAUAUACAUGAGGAUCACCCAUGUUAAUAUUUCAAUCAUGAUAAACGUGUAGAAGGAGGAAUAA | – | – | 25.9 | 28.6 |
| AAAUAAAGCAGUGUAUUAAGAUCACAUGAGGAUCACCCAUGUAGAAGGCUCGAGCAAAAUGCUCGAGAGGAUAUGCAACACUGC | – | – | 5.12 | 35 |
| UUAAAUCAUGUAGGAUAUGCAUGGCGAAGCUACGCAGAAGGACAUGAGGAUCACCCAUGUGCUAGCUACCGGAUACGGUGGCAA | – | – | 60.7 | 264 |
| CCACGUCACAUUAACAUGAGGAUCACCCAUGUCUCUUGACAUGAGGAUAUGGAUCCUAAUUGGAUCCAGAAGGCAUGGACGUGG | 1370 | 99.8 | – | – |
| GAUCCACAUGAGGAUCACCCAUGUGAGGAUAUGUCCAUAUUCGGCAAAUCGGAUAUGGACAGAAGGCACACCGG | – | – | 120 | 47.4 |
| CAGCGCUGUCGAGAGGAUAUGCGGUGAUGGACAUGAGGAUCACCCAUGUUAGCGACAGCAUUACGGUAGAAGGCUUCACAGCUGC | 51.5 | 202 | – | – |
| GGGAAGUAAGGAUAUGCUGCUCGUCACUUGCGUGAUGAGUAGCAGAAGGUACAUGAGGAUCACCCAUGUAAAAA | – | – | 30.2 | 28.6 |
| AUGCUUAUCGAAGGAUAUGGUUACAUGAGGAUCACCCAUGUUAUGCUUGGUUACUUGUUUAGUUUCCAGAAGGUCGAUUAGUUG | – | – | 71 | 172 |
| AAACAUGUCCGAGGAUAUCUGGAAACAUUUUCAAGAGAAGGCGGACAUGAGGAUCACCCAUGUCUCACCUCAUCAAAUCCAAGU | – | – | 8.24 | 30.2 |
| AUCAGCUCGUCAGGAUAUACGUCACUACGUCAGCAGUGUGGUAAGAUCACAUGAGGAUCACCCAUGUAGAAGGGACGAGCUGAU | – | – | 21.4 | 201 |
| AGGAGAAAUGUAGGAUAUGUAUAUAUAUAUGGGCAAAGCGCAUAUAUAUAUACAGAAGGACAUGAGGAUCACCCAUGUUUCCCU | – | – | 11.4 | 13.5 |
| UCCUUCUGUUGAGGAUAUGUAAGACAGCGGCUGCUAUUGCGGCCCGCUGAUACAGAAGGCAACAUGAGGAUCACCCAUGUUCAA | – | – | 22.9 | 163 |
| CACUGCAUGUAAGGAUAUCGACUGGAUAACAGUCGAGAAGGUACAUGAGGAUCACCCAUGUAAGCAGUGAAUAAUAAUAAUAAU | – | – | 13.2 | 25.2 |
| AGUAAGAUGCAGAAGGUGUCAGCGAGAGCUGCGACAUGAGGAUCACCCAUGUACUAGUGAGAGUACAAGGAUAUGCAUCUUACA | 313 | 45.7 | – | – |
| GCCACACAUGAGGAUCACCCAUGUGAGGAUAUCAUGCUUCGUAGUAAACUACGAAGUGUGAGAAGGCACAUGGC | – | – | 33.4 | 155 |
| UUUUAGUGAGGAUAUGUGGCUUCGAUCGUGAGAUCGAGGCUACAGAAGGCACAUGAGGAUCACCCAUGUUCCUC | – | – | 38.3 | 597 |
| UGAAACUACGAGAAGGACAUGUGGUCCUUCAGUUACAUGAGGAUCACCCAUGUAGGAUAUCGUAGUUUCAGGAUCGUGAGAUCU | – | – | 38.5 | 12.7 |
| CCGGUUUAGGAGGAUAUAGGAGUCGAUAGACACCUAGAAGGCCUAACAUGAGGAUCACCCAUGUGACCUACCGG | – | – | 51.1 | 177 |
| AACUGUACAGGAUAUACAUGAGGAUCACCCAUGUGAGAAUUAAGUGGAGAACCACAAAGUAGAAGGGUACAGGA | – | – | 44.8 | 286 |
| GUGGUCAGACAUGAGGAUCACCCAUGUGGAAUAAAUAAGGAAAAGGAUAUGGAAUAUAGGAUAUACCAGAAGGUUUGGUUGGUG | 105 | 127 | – | – |
| UGUAUGGACAGAGGAUAUACAGAUAGGAUCUACUAUCAAACAGUCCUAACAUGAGGAUCACCCAUGUAGAAGGCUGUCCAUACU | – | – | 20.6 | 82.1 |
| CCGCUCGAAGGAUAUACAAUCCUCAGACUCUUCGACCAAAGACAUGAGGAUCACCCAUGUAGAAGGUCGGCGGA | – | – | 13.3 | 25.9 |
| CCAGCAACAUGAGGAUCACCCAUGUAGGAUAUCGCUAUUGUAAUCAUGAAACAUGAUUACAAUAGCGAGAAGGACAUAUGCUGG | – | – | 6.31 | 10.1 |
| UAUAUAUUCGUAGGAUAUCCGUUAAAACCAUGUGGAGAAGGACGAACAUGAGGAUCACCCAUGUAUCAUGGUGUAGACAAUUUU | – | – | 40.3 | 187 |
